ChEMBL document CHEMBL4834396, “Molecular Recognition and Imaging of Human Telomeric G-Quadruplex DNA in Live Cells: A Systematic Advancement of Thiazole Orange Scaffold To Enhance Binding Specificity and Inhibition of Gene Expression” (J Med Chem, 2021)
The source made the active and inactive calls. The rule behind the calls is not given here.

Assays:
[1] = system: Quadruplex DNA; assay: Binding affinity to c-myc promoter G-quadruplex DNA Pu22 (unknown origin) assessed as equilibrium binding constant at 5 uM at 25 degreeC by […]; format: nucleic-acid assay
Method in brief: (§1)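 Fluorescence titration: ligand 5 μM in 10 mM Tris-HCl pH 7.4 with 60 mM KCl, nucleic acid added until saturation, 25 °C. Keq from nonlinear fit of F/F0 to an independent-site model.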

[2] = Water solubility of compound at 25 degreeC; format: physicochemical
Method in brief: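 Solubility in water measured at 25 °C.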

[3] = system: Quadruplex DNA; assay: Binding affinity to telomeric Telo21 G-quadruplex DNA (unknown origin) assessed as equilibrium binding constant at 5 uM at 25 degreeC by […]; format: nucleic-acid assay
Method in brief: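 Fluorescence titration: ligand at 5 μM in 10 mM Tris-HCl, pH 7.4, with 60 mM KCl, 25 °C. DNA was added slowly until saturation. Keq was obtained by nonlinear fitting of F/F0 to an independent-site model.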

[4] = system: Quadruplex DNA; assay: Binding affinity to telomeric Htg24 G-quadruplex DNA (unknown origin) assessed as emission wavelength at 480 to 483 nm at pH 7.4 by spectrophotometric method; format: nucleic-acid assay
[5] = system: HepG2; assay: Antiproliferative activity against human HepG2 cells assessed as reduction in cell viability […] by MTT assay; format: functional, cell-based
[6] = system: U-87 MG; assay: Antiproliferative activity against human U87 cells assessed as reduction in cell viability […] by MTT assay; format: functional, cell-based, U-87MG ATCC
[7] = system: rRNA; assay: Binding affinity to rRNA (unknown origin) assessed as equilibrium binding constant at 5 uM at 25 degreeC […]; format: nucleic-acid assay; method in brief: as §1
[8] = system: HeLa; assay: Antiproliferative activity against human HeLa cells assessed as reduction in cell viability […] by MTT assay; format: functional, cell-based
[9] = system: MCF7; assay: Antiproliferative activity against human MCF7 cells assessed as reduction in cell viability […] by MTT assay; format: functional, cell-based
[10] = system: Quadruplex DNA; assay: Binding affinity to telomeric Htg24 G-quadruplex DNA (unknown origin) assessed as stroke shift under at 480 to 483 nm at pH 7.4 by spectrophotometric method
[11] = system: HeLa; assay: Downregulation of hTERT mRNA expression in human HeLa cells at 5 to 20 uM by qRT-PCR analysis; format: functional, cell-based; conditions: dose 5-20 µM
Method in brief: (§2)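 HeLa cells were treated with graded compound concentrations, then incubated 36 h. RNA was extracted with Trizol/chloroform, reverse transcribed and quantified by qRT-PCR. GAPDH served as internal control, with relative expression by the ΔΔCt method; three independent experiments, mean ± SD.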

[12] = system: Quadruplex DNA; assay: Binding affinity to telomeric Htg24 G-quadruplex DNA (unknown origin) assessed as fluorescence quantum yield by fluorescence spectrophotometric method; format: nucleic-acid assay
Method in brief: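 Fluorescence quantum yield determined against fluorescein (Φ = 0.95) in 1% NaOH ethanol. Five increasing ligand concentrations added to fixed DNA, with absorbance and emission recorded for each.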

[13] = system: 16HBE14o-; assay: Cytotoxicity against human 16HBE14o- cells assessed as cell viability incubated for 48 hrs by MTT assay; format: cell-based; conditions: 36 h, in the assay text read “36 hrs” for “48 hrs”
Method in brief: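 Cells were plated and grown 48 h at 37 °C, 5% CO2, in DMEM with 10% FBS. They were then given graded ligand concentrations for 36 h and treated with MTT (5 mg/ml) for 4 h in the dark. Formazan was dissolved in DMSO and absorbance read at 577 nm. IC50 was taken from a sigmoidal dose–response fit; three independent experiments.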

[14] = system: PC-3; assay: Antiproliferative activity against human PC-3 cells assessed as reduction in cell viability […] by MTT assay; format: functional, cell-based
[15] = system: Quadruplex DNA; assay: Stabilization of telomeric Htg24 G-quadruplex DNA (unknown origin) assessed as inhibition of DNA amplification at 20 uM by PCR analysis; format: nucleic-acid assay
Method in brief: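 Taq polymerase stop assay: Htg24 or its non-G4 mutant template (5 μM) with 2 μM of each oligomer, […] and ligand at 0–20 μM. Cycling was 94 °C for 5 min, then 30 cycles of 94/56/72 °C at 30 s each. Products were resolved on 15% PAGE and stained with SYBR Gold.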

[16] = system: HeLa; assay: Downregulation of hTERC mRNA expression in human HeLa cells at 5 to 20 uM by qRT-PCR analysis; format: functional, cell-based; conditions: dose 5-20 µM; method in brief: as §2
[17] = system: DNA; assay: Binding affinity to ds26 DNA (unknown origin) assessed as equilibrium binding constant at 5 uM at 25 degreeC by […]; format: nucleic-acid assay; method in brief: as §1
[18] = system: Quadruplex DNA; assay: Binding affinity to telomeric Htg24 G-quadruplex DNA (unknown origin) assessed as equilibrium binding constant at 5 uM at 25 degreeC by […]; format: nucleic-acid assay; method in brief: as §1
[19] = system: Quadruplex DNA; assay: Displacement of 2-((E)-4-(Dimethylamino)styryl)-1-methyl-4-((Z)-(3-(3-morpholinopropyl)benzo[d]thiazol-2(3H)-ylidene)methyl)quinolin-1-ium iodide from telomeric Htg24 G4 quadruplex DNA in human U87 cells assessed as decrease in fluorescence intensity at 5 to 20 uM by competition binding assay; format: cell-based; conditions: dose 5-20 µM
Method in brief: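 Live U87 cells were stained with probe at 5 μM plus DAPI and co-treated with BRACO19 at 5, 10, 15 or 20 μM. Confocal imaging used excitation at 488 or 571 nm for the probe and 402 nm for DAPI. Nuclear spot intensity was compared across concentrations.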

[20] = system: HeLa; assay: Induction of cellular senescence in human HeLa cells assessed as positive SA-beta-Gal cells at 0.5 to 4 uM incubated for 18 days by inverted fluorescence microscopic analysis; format: functional, cell-based; conditions: dose 0.5-4 µM, time 18.0 day
Method in brief: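 HeLa cells were exposed to compound for 18 days, with drug-containing medium replaced every three days. Cells were then fixed 15 min at room temperature and stained for β-galactosidase at 37 °C overnight. Stained cells were examined under an inverted microscope.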

Kb [1] [M⁻¹] | solubility [2] [µM] | Kb [3] [M⁻¹] | Kb [7] [M⁻¹] | Activity [15] | Kb [17] [M⁻¹] | Kb [18] [M⁻¹] | Structure (SMILES) | Activity [11] | Activity [16] | also measured
550000 | 147 | – | – | – | – | – | CC1CCN(CCCN2/C(=C/c3cc(/C=C/c4ccc(O)cc4)[n+](C)c4ccccc34)Sc3ccccc32)CC1.[I-] | – | – | –
– | 167 | 965000 | – | – | – | – | C[n+]1c(/C=C/c2ccc(O)cc2)cc(/C=C2\Sc3ccccc3N2CCCN2CCOCC2)c2ccccc21.[I-] | – | – | –
– | 105 | – | 840000 | Active | – | – | CC1CCN(CCCN2/C(=C/c3cc(/C=C/c4ccc(N(C)C)cc4)[n+](C)c4ccccc34)Sc3ccccc32)CC1.[I-] | Active | Active | Activity [4]: 648 nm; IC50 [5]: 11 µM; IC50 [6]: 14.7 µM; IC50 [8]: 21.2 µM; IC50 [9]: 12.6 µM; Activity [10]: 165 nm; Activity [12]: 0.317; IC50 [13]: 34.8 µM; IC50 [14]: 14.6 µM
907000 | 77.2 | 785000 | – | – | 154000 | 722000 | CC1CCN(CCCN2/C(=C/c3cc(/C=C/c4ccc(N(c5ccccc5)c5ccccc5)cc4)[n+](C)c4ccccc34)Sc3ccccc32)CC1.[I-] | – | – | –
983000 | 82.7 | 957000 | 786000 | – | – | 902000 | CC1CCN(CCCN2/C(=C/c3cc(/C=C/c4ccc(C#N)cc4)[n+](C)c4ccccc34)Sc3ccccc32)CC1.[I-] | – | – | –
– | – | – | – | Active | – | – | CN(C)c1ccc(Nc2c3ccc(NC(=O)CCN4CCCC4)cc3nc3cc(NC(=O)CCN4CCCC4)ccc23)cc1 | Active | Active | Activity [19]: Active; Activity [20]: Active
645000 | 70.7 | 523000 | – | – | 272000 | 490000 | C[n+]1c(/C=C/c2ccc(N(c3ccccc3)c3ccccc3)cc2)cc(/C=C2\Sc3ccccc3N2CCCN2CCOCC2)c2ccccc21.[I-] | – | – | –
486000 | 87.3 | 301000 | 764000 | inactive | 657000 | 325000 | CSc1ccc(/C=C/c2cc(/C=C3\Sc4ccccc4N3CCCN3CCOCC3)c3ccccc3[n+]2C)cc1.[I-] | inactive | inactive | IC50 [5]: 96.5 µM; IC50 [6]: 96.8 µM; IC50 [8]: 90.3 µM; IC50 [9]: 105 µM; IC50 [13]: 58 µM; IC50 [14]: 91.1 µM
766000 | 98.4 | 650000 | 787000 | – | 755000 | 689000 | CSc1ccc(/C=C/c2cc(/C=C3\Sc4ccccc4N3CCCN3CCC(C)CC3)c3ccccc3[n+]2C)cc1.[I-] | – | – | –
443000 | 83 | 722000 | 501000 | – | 379000 | 505000 | C[n+]1c(/C=C/c2ccc(C#N)cc2)cc(/C=C2\Sc3ccccc3N2CCCN2CCOCC2)c2ccccc21.[I-] | – | – | –
